The source of these data is ChEMBL document CHEMBL4002602, “Design, Synthesis of Novel, Potent, Selective, Orally Bioavailable Adenosine A2A Receptor Antagonists and Their Biological Evaluation” (J Med Chem, 2017).

Data set [1] has as its target T1, Adenosine receptor A1 (Homo sapiens) (UniProt P30542).
T1 sequence (whole entry): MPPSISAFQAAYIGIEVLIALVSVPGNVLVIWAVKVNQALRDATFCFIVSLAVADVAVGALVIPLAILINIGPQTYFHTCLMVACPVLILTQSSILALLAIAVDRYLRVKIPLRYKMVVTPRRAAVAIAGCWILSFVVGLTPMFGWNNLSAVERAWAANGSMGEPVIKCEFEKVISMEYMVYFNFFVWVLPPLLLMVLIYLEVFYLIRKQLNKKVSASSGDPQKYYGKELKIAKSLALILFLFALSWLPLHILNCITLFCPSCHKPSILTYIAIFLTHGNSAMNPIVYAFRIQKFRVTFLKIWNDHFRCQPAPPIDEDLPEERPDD
The experiment in a line: Antagonist activity at human adenosine A1 receptor expressed in HEK293 cell membranes assessed as decrease in CPA/forskolin-induced cAMP level at 10 uM pretreated for 15 mins followed by agonist addition for 15 mins and subsequent forskolin stimulation measured after 30 mins. It counts as functional, cell-based. In a few lines:
(§1)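 Whole HEK-A1 cells were seeded overnight and then pretreated with 1 U/ml ADA for 90 min at 37 °C and 5% CO2. Compound was added for 15 min, then 1 nM CPA for 15 min, then forskolin for 30 min, at room temperature in incomplete DMEM with ADA and 20 μM rolipram. cAMP was read by HTRF (620/665 nm). Compounds ran at 12 concentrations in triplicate, with 10 or 30 μM as the top concentration.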

In data set [2] the target is T2, Adenosine receptor A2b (Homo sapiens) (UniProt P29275).
T2 sequence (whole entry): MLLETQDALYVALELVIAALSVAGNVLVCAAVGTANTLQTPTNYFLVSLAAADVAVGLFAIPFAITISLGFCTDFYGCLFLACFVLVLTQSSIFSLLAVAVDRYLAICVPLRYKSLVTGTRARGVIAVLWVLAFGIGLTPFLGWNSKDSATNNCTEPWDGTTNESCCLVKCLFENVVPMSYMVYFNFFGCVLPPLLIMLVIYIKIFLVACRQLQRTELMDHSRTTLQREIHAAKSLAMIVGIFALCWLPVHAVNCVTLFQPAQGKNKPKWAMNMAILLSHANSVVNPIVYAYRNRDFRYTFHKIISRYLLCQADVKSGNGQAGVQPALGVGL
Nature of the data set: Antagonist activity at human adenosine A2B receptor expressed in HEK293 cell membranes assessed as decrease in NECA/forskolin-induced cAMP level at 10 uM pretreated for 15 mins followed by agonist addition for 15 mins and subsequent forskolin stimulation measured after 30 mins. It counts as functional, cell-based. In a few lines:
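Whole HEK-A2B cells were seeded overnight and then pretreated with 1 U/ml ADA for 90 min at 37 °C and 5% CO2. Compound was added for 15 min, then 70 nM NECA for 15 min, at room temperature with mixing in incomplete DMEM with ADA. cAMP was read by HTRF (620/665 nm). Compounds ran at 12 concentrations in triplicate, with 10 μM as the highest tested concentration.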
On the technique in general: Changes in cAMP serve as a functional read-out for many G protein-coupled receptors.

In a further data set the target is hERG (KCNH2) (Homo sapiens, UniProt Q12809). Nature of the data set: Inhibition of [3H]-astemizole binding to human ERG at 3 uM after 2 hrs by liquid scintillation counting method relative to control. The note with it: probe [3H]-astemizole.
Data set [3] can be described thus: Metabolic stability in rat hepatocytes assessed as parent compound remaining at 1 uM measured at 60 mins post dose by LC-MS/MS analysis. The note with it: read-out: Stability. In kind it is ADME, cell-based, Hepatocyte.
The next data set deals with CYP1A2 (Homo sapiens, UniProt P05177). The experiment in a line: Inhibition of CYP1A2 in human liver microsomes at 5 to 25 uM using phenacetin as substrate preincubated for 5 mins with substrate followed by NADPH addition measured after 10 mins by LC-MS/MS analysis. In kind it is ADME. The note with it: human liver microsomes, probe phenacetin. A general note: Microsomes from liver hold many membrane-bound enzymes, among them those of drug oxidation.

Another data set has as its target CYP2D6 (Homo sapiens, UniProt P10635). The experiment in a line: Inhibition of CYP2D6 in human liver microsomes at 5 to 25 uM using dextromethorphan as substrate preincubated for 5 mins with substrate followed by NADPH addition measured after 10 mins by LC-MS/MS analysis. It counts as ADME. The conditions noted are these: human liver microsomes, probe dextromethorphan.

The nature of data set [4]: Apparent permeability across apical to basolateral side in human Caco2 cells at 5 uM after 90 mins. In kind it is ADME, cell-based. The note with it: Caco-2. On the technique in general: Passage across Caco-2 layers is used to estimate intestinal permeability.
Data set [5] deals with T1, Adenosine receptor A1 (Homo sapiens). Nature of the data set: Antagonist activity at human adenosine A1 receptor expressed in HEK293 cell membranes assessed as decrease in CPA/forskolin-induced cAMP level at 30 uM pretreated for 15 mins followed by agonist addition for 15 mins and subsequent forskolin stimulation measured after 30 mins. It counts as functional, cell-based. A digest of the protocol: as §1

A further data set concerns the target CYP2C9 (Homo sapiens, UniProt P11712). The experiment in a line: Inhibition of CYP2C9 in human liver microsomes at 5 to 25 uM using diclofenac as substrate preincubated for 5 mins with substrate followed by NADPH addition measured after 10 mins by LC-MS/MS analysis. It counts as ADME. The note with it: human liver microsomes, probe diclofenac.
The target in data set [6] is T3, Adenosine receptor A3 (Homo sapiens) (UniProt P0DMS8).
T3 sequence (whole entry): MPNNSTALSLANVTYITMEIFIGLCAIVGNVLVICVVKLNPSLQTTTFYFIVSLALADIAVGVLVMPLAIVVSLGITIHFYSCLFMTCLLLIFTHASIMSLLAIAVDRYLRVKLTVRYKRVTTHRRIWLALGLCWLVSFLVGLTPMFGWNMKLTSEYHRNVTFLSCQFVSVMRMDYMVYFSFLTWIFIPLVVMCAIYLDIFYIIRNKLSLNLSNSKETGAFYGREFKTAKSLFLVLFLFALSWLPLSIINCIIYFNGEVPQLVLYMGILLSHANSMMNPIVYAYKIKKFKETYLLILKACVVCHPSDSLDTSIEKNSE
The experiment in a line: Displacement of [3H]-HEMADO from human adenosine A3 receptor expressed in HEK293 cell membranes at 30 uM measured after 90 mins.

Data set [7] in a line: Protein binding in rat serum at 1 uM after 6 hrs by HT dialysis method. It counts as ADME, cell-free. The note with it: read-out: PB (converted).
Another data set concerns the target CYP2C19 (Homo sapiens, UniProt P33261). The experiment in a line: Inhibition of CYP2C19 in human liver microsomes at 5 to 25 uM using (S)mephenytoin as substrate preincubated for 5 mins with substrate followed by NADPH addition measured after 40 mins by LC-MS/MS analysis. In kind it is ADME. The note with it: human liver microsomes, probe (S)-mephenytoin.
The test system of the next data set is HepG2. The experiment in a line: Cytotoxicity against human HepG2 cells. It counts as cell-based.
A short description of data set [8]: Half-life in rat hepatocytes at 1 uM by LC-MS/MS analysis. It counts as ADME, cell-based, Hepatocyte.
A further data set has as its target CYP3A (Homo sapiens, UniProt P08684+P20815+P24462+Q9HB55). Nature of the data set: Inhibition of CYP3A in human liver microsomes at 5 to 25 uM using testosterone as substrate preincubated for 5 mins with substrate followed by NADPH addition measured after 10 mins by LC-MS/MS analysis. In kind it is ADME. The conditions noted are these: human liver microsomes, probe testosterone.

The test system of the next data set is Rattus norvegicus. Nature of the data set: Clearance in Wistar rat at 3 mg/kg, iv by LC/MS/MS analysis relative to hepatic blood flow. It counts as ADME, organism-based. The conditions noted are these: in vivo.

One may read the inhibition as the drop in the measured response relative to a control, in per cent. In general, IC50 refers to the concentration that inhibits the measured activity by half. A low value points to greater potency in that assay. What is called Papp A→B is how fast a substance crosses the layer from the apical side. The half-life is how long it takes for the measured level to halve. A high value points to slow decline.

Activity calls are given as the source filed them. No cut-off for these calls is given here.

Sequence of CYP2D6 (P10635 whole entry): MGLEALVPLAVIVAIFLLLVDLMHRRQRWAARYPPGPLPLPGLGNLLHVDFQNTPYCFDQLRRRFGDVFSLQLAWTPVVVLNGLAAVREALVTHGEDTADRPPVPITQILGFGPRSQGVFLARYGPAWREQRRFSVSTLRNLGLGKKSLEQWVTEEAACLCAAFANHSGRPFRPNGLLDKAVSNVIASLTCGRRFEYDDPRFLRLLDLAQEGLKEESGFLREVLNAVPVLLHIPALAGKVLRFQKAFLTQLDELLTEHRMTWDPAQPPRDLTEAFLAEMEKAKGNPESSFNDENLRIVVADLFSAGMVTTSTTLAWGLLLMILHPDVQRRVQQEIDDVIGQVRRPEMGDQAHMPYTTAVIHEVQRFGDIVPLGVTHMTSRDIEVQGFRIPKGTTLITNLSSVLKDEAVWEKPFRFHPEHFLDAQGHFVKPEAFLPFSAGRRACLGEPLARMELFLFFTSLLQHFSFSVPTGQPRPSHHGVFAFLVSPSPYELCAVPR
Sequence of hERG (KCNH2) (Q12809 whole entry): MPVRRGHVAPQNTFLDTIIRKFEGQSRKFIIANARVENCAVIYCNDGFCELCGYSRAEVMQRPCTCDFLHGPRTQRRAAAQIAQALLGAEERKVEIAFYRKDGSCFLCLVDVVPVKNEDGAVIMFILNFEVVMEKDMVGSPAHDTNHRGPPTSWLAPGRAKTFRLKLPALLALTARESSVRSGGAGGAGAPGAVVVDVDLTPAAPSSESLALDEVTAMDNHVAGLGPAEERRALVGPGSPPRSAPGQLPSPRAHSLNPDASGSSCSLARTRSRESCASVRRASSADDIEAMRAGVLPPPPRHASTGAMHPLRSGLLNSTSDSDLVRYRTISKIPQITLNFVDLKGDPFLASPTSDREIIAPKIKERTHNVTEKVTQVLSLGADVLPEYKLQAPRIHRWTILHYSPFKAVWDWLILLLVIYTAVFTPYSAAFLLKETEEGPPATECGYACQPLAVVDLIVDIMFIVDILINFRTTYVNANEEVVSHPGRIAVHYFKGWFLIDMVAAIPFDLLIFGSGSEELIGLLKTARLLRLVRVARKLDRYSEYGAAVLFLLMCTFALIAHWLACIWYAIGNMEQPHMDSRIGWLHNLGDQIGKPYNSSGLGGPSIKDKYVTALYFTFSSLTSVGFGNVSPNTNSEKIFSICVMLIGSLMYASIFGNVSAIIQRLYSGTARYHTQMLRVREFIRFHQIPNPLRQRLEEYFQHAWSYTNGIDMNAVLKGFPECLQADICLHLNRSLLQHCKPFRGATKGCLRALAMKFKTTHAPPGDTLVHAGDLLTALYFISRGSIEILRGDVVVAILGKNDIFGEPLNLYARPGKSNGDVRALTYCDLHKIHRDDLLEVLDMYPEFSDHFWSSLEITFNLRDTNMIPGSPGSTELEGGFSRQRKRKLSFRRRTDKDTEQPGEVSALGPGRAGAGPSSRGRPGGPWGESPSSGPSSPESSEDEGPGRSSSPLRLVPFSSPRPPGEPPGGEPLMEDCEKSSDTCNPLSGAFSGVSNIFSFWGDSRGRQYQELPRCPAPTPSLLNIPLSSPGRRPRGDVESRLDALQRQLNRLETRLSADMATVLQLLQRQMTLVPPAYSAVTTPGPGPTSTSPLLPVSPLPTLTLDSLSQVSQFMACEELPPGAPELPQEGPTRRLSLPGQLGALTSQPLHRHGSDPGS
Sequence of CYP1A2 (P05177 whole entry): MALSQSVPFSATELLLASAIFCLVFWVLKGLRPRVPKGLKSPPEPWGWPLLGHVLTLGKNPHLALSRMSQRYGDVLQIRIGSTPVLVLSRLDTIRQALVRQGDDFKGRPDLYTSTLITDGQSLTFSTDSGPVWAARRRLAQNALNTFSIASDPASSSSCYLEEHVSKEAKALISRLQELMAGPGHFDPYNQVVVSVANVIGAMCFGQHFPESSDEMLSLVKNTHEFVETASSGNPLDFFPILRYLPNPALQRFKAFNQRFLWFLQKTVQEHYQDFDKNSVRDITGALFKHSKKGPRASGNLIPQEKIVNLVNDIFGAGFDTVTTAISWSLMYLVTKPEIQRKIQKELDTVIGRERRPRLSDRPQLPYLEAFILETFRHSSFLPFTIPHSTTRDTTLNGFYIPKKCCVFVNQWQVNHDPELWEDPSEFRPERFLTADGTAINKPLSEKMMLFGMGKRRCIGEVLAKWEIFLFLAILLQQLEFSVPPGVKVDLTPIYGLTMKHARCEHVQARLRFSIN
Sequence of CYP2C9 (P11712 whole entry): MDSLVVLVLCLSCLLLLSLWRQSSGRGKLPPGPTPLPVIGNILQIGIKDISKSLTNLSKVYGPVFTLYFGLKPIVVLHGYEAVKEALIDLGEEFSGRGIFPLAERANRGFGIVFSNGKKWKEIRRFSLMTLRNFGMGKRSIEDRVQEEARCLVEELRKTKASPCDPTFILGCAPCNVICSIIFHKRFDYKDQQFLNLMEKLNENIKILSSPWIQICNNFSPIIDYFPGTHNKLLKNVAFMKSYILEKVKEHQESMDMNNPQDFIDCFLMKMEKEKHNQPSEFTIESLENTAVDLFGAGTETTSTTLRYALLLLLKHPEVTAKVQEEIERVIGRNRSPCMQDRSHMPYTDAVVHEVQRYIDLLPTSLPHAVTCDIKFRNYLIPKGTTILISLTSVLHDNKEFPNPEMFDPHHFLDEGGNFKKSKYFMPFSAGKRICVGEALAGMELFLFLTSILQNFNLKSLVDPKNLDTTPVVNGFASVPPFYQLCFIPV
Sequence of CYP2C19 (P33261 whole entry): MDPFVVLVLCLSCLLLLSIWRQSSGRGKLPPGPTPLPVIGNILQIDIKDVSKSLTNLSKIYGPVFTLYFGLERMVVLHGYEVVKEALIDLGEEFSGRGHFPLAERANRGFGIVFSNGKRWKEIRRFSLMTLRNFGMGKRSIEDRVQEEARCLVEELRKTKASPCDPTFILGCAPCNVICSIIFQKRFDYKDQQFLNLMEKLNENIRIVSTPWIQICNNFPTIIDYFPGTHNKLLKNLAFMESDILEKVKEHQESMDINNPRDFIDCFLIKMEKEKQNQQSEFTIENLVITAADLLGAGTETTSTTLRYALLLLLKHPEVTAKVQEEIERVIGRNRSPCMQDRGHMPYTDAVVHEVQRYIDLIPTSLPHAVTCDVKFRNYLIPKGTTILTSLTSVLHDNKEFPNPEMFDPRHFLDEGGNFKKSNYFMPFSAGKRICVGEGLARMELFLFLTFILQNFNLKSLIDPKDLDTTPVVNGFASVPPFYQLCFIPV

For `COc1ccc(N2CCOCC2)c2sc(NC(=O)C(C)(C)Oc3ccc(F)c(F)c3)nc12`, the result in data set [1] and in data set [2] was inactive. Also, on hERG (KCNH2), the inhibition at 2 h, 3 µM is < 5%.

With `COc1ccc(N2CCOCC2)c2sc(NC(=O)C(C)(C)Oc3ccc(F)cc3)nc12`, the result in data set [2] was inactive. In addition, the inhibition at 2 h, 3 µM at hERG (KCNH2) is < 5%.

Take `COc1cnc(N2CCOCC2)c2sc(NC(=O)C(C)(C)Oc3ccc(F)cc3)nc12`: the result in data set [1] was inactive.

On to `CCN(CC)C1CCC(C)(C(=O)Nc2nc3c(OC)ccc(N4CCOCC4)c3s2)CC1` (configuration not stated), for which, in data set [3], the remaining at 1 h, 1 µM is 89%. For the same molecule, the IC50 at 10 min at CYP1A2, at CYP2D6, at CYP2C9 and at CYP3A was > 50 µM throughout. In addition, the Papp A→B at 1.5 h, 5 µM in data set [4] came to 3.7 ×10⁻⁶ cm/s. Besides, the outcome in data set [5] and in [6] was inactive. Besides, the fraction unbound at 6 h, 1 µM in data set [7] was 0.24. Besides, on CYP2C19, the IC50 at 40 min was > 50 µM. Further, the IC50 with HepG2 was > 100 µM. The half-life at 1 µM in data set [8] is > 1 h. Further, the clearance in the data set on Rattus norvegicus fell in the range of 60 to 65%.

As for `COc1ccc(N2CCOCC2)c2sc(NC(=O)C3(C)CCC(C)(O)CC3)nc12` (configuration not stated), in [3], the remaining at 1 h, 1 µM is 88%. Also, the IC50 at 10 min against CYP1A2, on CYP2D6, against CYP2C9 and against CYP3A was > 25 µM each time. In [4], the Papp A→B at 1.5 h, 5 µM came to 12.2 ×10⁻⁶ cm/s. In addition, the result in data set [5] and in data set [6] was inactive. In addition, in data set [7], the fraction unbound at 6 h, 1 µM was 0.13. Also, on CYP2C19, the IC50 at 40 min was > 25 µM. The IC50 in the data set on HepG2 is > 100 µM. The half-life at 1 µM in data set [8] was > 1 h. The clearance in the data set on Rattus norvegicus is 60 to 65%.
